Assay results of several laboratories.
Protocols differ between the studies behind these lines.
Observed: enzyme activity
Mode: inhibitor
FGFR1: Fibroblast growth factor receptor 1 (FGFR1, Homo sapiens, UniProt P11362)

Cn1c(=O)n(-c2ccc(C(C)(C)C#N)cc2)c2c3cc(-c4cnc5ccccc5c4)ccc3ncc21
remaining activity (FGFR1; 10 µM): 106%

COc1cc(Cl)c(C(=O)N[C@@H](CN[C@H]2CC[C@@H](N)CC2)Cc2ccc(C#N)cc2)cc1-c1ccc(CN[C@H](C)c2ccc(C)cc2)o1
remaining activity (FGFR1; 1 µM): 94%

O=C(Nc1cnn(-c2csc(C(=O)NC3COC3)c2)c1)Nc1c(F)cccc1Cl
remaining activity (FGFR1; 5 µM): 91.4%

Cc1cnc(NC2CCOCC2)nc1-n1cnc(C(=O)NC(CN)c2cc(F)cc(Cl)c2)c1 (stereo not drawn)
remaining activity (Fibroblast growth factor receptor 1 (FGFR1, Homo sapiens, UniProt P11362, V561M); radiometric; 1 µM): 104%

Nc1nc(NC2CCCCC2)sc1C(=O)c1ccccc1
remaining activity (FGFR1; 10 µM): 97%

COc1cc(Nc2cnc(C#N)c(O[C@H](C)CN(C)C)n2)ncc1-c1cnn(C)c1
remaining activity (FGFR1; radiometric; 10 µM): 39%

FC(F)c1nc2ccccc2n1-c1nc(N2CCOCC2)nc(N2CCOCC2)n1
remaining activity (FGFR1; 10 µM): 102%

CCN(CC)CCNC(=O)c1c(C)[nH]c(/C=C2\C(=O)Nc3ccc(F)cc32)c1C
remaining activity (FGFR1; 1 µM): 22%

CCCOc1ccc(OC)c(F)c1C(=O)c1ccc(C(=O)N[C@@H]2CNC[C@H]2NC(=O)c2ccc3[nH]ncc3c2)cc1
remaining activity (FGFR1; 10 µM): 28%

Cc1[nH]c(/C=C2\C(=O)Nc3ccc(F)cc32)c(C)c1C(=O)N[C@H]1CCN(C(=O)N(C)C)C1
remaining activity (FGFR1; 1 µM): 90%

CC(C)(O)[C@H]1CC[C@H](Nc2ccc3ncc(-c4cccc(C(F)(F)F)c4)n3n2)CC1
remaining activity (FGFR1; 1 µM): 97%

CC(C)(C)c1nc(-c2cccc(NS(=O)(=O)c3c(F)cccc3F)c2F)c(-c2ccnc(N)n2)s1
remaining activity (FGFR1; radiometric; 1 µM): 89%
